Tests used:
[1] = Metabolic stability in human liver microsomes assessed as parent compound remaining at 1 uM preincubated for 5 mins followed by addition of NADPH regenerating system and measured after 30 mins by LC-MS/MS method; assay type: ADME, microsome; conditions: read-out: Stability
Summary of the method: (§1)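 Liver microsomes (0.5 mg/mL; human, dog or mouse) in 0.1 M phosphate buffer with test article at 1 μM, preincubated 5 min at 37 °C. NADPH regenerating system added, then 30 min at 37 °C. Acetonitrile with chlorpropamide internal standard added, sample centrifuged, supernatant analysed by LC-MS/MS.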

CYP2D6 = CYP2D6 (Homo sapiens, UniProt P10635); assay: Inhibition of CYP2D6 in human liver microsomes assessed as remaining activity at 10 uM using dextromethorphan as substrate preincubated for 5 mins followed by addition of NADPH regenerating system and measured after 15 mins by LC-MS/MS analysis relative to control; assay type: ADME; conditions: probe dextromethorphan, read-out: Activity
Sequence of CYP2D6 (P10635 whole entry): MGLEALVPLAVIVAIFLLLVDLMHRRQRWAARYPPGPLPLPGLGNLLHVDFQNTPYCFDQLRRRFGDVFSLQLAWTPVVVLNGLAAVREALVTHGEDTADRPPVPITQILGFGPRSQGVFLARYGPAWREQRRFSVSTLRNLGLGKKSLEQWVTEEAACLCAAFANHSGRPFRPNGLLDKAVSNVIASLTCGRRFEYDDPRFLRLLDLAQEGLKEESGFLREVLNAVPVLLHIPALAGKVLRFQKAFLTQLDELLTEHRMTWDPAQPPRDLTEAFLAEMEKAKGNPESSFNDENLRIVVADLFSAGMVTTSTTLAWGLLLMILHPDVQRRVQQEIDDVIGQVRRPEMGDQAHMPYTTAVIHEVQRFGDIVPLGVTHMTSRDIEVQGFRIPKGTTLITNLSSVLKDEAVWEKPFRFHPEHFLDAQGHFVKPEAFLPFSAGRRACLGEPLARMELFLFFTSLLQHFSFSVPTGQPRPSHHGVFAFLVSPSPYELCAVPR
Summary of the method: (§2)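 Human liver microsomes (0.25 mg/mL) in 0.1 M phosphate buffer with test article at 0 or 10 μM and substrate cocktail, preincubated 5 min at 37 °C. Cocktail A: phenacetin 50 μM, coumarin 2.5 μM, S-mephenytoin 100 μM, dextromethorphan 5 μM, midazolam 2.5 μM. Cocktail B: bupropion 50 μM, amodiaquine 2.5 μM, tolbutamide 100 μM, chlorzoxazone 50 μM. NADPH system added, then 15 min at 37 °C; acetonitrile quench, LC-MS/MS.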

[2] = Metabolic stability in dog liver microsomes assessed as parent compound remaining at 1 uM preincubated for 5 mins followed by addition of NADPH regenerating system and measured after 30 mins by LC-MS/MS method; assay type: ADME, Canis lupus familiaris, microsome; conditions: read-out: Stability; summary of the method: as §1
CYP2A6 = target: T1, CYP2A6 (Homo sapiens, UniProt P11509); assay: Inhibition of CYP2A6 in human liver microsomes assessed as remaining activity at 10 uM using coumarin as substrate preincubated for 5 mins followed by addition of NADPH regenerating system and measured after 15 mins by LC-MS/MS analysis relative to control; assay type: ADME; conditions: probe coumarin, read-out: Activity; summary of the method: as §2
T1 sequence (P11509 whole entry): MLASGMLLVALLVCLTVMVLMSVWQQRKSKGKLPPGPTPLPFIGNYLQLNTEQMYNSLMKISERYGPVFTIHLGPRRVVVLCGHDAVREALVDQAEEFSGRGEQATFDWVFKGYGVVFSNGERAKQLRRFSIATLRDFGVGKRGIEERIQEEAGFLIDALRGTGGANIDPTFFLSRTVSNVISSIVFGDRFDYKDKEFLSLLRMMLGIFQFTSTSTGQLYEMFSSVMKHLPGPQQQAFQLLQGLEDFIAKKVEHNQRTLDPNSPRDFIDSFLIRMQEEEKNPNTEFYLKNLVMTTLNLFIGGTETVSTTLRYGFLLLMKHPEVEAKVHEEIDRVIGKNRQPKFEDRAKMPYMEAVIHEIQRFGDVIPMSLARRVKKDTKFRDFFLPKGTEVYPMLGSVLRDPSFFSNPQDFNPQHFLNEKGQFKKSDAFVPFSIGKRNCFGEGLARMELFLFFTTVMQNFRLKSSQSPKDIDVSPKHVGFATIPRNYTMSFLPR

CYP2E1 = CYP2E1 (Homo sapiens, UniProt P05181); assay: Inhibition of CYP2E1 in human liver microsomes assessed as remaining activity at 10 uM using chlorzoxazone as substrate preincubated for 5 mins followed by addition of NADPH regenerating system and measured after 15 mins by LC-MS/MS analysis relative to control; assay type: ADME; conditions: probe chlorzoxazone, read-out: Activity; summary of the method: as §2
Sequence of CYP2E1 (P05181 whole entry): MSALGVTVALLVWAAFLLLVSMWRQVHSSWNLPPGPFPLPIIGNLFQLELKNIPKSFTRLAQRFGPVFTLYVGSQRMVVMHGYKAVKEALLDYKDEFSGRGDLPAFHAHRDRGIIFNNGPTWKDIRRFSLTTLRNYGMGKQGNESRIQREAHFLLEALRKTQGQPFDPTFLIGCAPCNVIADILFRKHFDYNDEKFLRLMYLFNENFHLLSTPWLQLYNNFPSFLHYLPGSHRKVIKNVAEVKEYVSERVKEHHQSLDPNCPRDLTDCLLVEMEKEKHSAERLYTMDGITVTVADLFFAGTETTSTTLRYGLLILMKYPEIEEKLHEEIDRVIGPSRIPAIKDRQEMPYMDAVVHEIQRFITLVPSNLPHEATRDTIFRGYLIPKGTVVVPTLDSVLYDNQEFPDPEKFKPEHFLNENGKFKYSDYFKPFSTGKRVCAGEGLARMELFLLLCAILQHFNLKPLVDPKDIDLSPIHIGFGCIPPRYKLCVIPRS

[3] = Lipophilicity, log P of the compound in neutral form; assay type: physicochemical; conditions: octanol/water
[4] = Metabolic stability in rat plasma assessed as parent compound remaining at 10 uM after 30 mins by LC-MS/MS method; assay type: ADME, cell-free; conditions: read-out: Stability
Summary of the method: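 Rat plasma spiked with test article at 10 μM and incubated at 37 °C, sampled at 0, 30 and 120 min. Acetonitrile containing chlorpropamide internal standard added, then vortexed and centrifuged at 4 °C; supernatant quantified by LC-MS/MS as % remaining. Procaine and diltiazem served as positive controls.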

[5] = Apparent permeability across apical to basolateral side in human Caco2 cells at 25 uM measured every 15 mins for 60 mins by LC-MS/MS method; assay type: ADME, cell-based; conditions: Caco-2
Summary of the method: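 Caco-2 cells were seeded at 1×10^6 per 12-well transwell and grown 3 weeks. Test article was 25 μM in HBSS transport buffer (10 mM glucose, 4 mM bicarbonate, 1 mM HEPES, pH 7.4), added to the apical or basolateral side. Incubated 60 min at 37 °C with sampling every 15 min; LC-MS/MS read-out.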

[6] = Efflux ratio of apparent permeability from basolateral to apical side over apical to basolateral side in human Caco2 cells at 25 uM; assay type: ADME, cell-based; conditions: Caco-2
[7] = Metabolic stability in mouse liver microsomes assessed as parent compound remaining at 1 uM preincubated for 5 mins followed by addition of NADPH regenerating system and measured after 30 mins by LC-MS/MS method; assay type: ADME, microsome; conditions: read-out: Stability; summary of the method: as §1
CYP3A4 = CYP3A4 (Homo sapiens, UniProt P08684); assay: Inhibition of CYP3A4 in human liver microsomes assessed as remaining activity at 10 uM using midazolam as substrate preincubated for 5 mins followed by addition of NADPH regenerating system and measured after 15 mins by LC-MS/MS analysis relative to control; assay type: ADME; conditions: probe midazolam, read-out: Activity; summary of the method: as §2
Sequence of CYP3A4 (P08684 whole entry): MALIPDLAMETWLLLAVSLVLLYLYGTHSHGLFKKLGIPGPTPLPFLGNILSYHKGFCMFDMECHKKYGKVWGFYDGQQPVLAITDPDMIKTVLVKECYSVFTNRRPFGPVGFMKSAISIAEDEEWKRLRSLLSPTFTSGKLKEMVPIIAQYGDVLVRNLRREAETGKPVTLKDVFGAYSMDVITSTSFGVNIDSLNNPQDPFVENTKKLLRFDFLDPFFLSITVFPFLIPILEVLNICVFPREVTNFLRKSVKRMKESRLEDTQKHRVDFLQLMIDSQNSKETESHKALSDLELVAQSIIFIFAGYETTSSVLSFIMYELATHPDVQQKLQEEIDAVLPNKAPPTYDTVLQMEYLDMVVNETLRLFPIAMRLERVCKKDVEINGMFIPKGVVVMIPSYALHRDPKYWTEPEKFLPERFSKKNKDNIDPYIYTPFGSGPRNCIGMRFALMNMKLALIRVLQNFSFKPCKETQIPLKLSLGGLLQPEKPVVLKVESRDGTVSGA

CYP1A2 = target: T2, CYP1A2 (Homo sapiens, UniProt P05177); assay: Inhibition of CYP1A2 in human liver microsomes assessed as remaining activity at 10 uM using phenacetin as substrate preincubated for 5 mins followed by addition of NADPH regenerating system and measured after 15 mins by LC-MS/MS analysis relative to control; assay type: ADME; conditions: probe phenacetin, read-out: Activity; summary of the method: as §2
T2 sequence (P05177 whole entry): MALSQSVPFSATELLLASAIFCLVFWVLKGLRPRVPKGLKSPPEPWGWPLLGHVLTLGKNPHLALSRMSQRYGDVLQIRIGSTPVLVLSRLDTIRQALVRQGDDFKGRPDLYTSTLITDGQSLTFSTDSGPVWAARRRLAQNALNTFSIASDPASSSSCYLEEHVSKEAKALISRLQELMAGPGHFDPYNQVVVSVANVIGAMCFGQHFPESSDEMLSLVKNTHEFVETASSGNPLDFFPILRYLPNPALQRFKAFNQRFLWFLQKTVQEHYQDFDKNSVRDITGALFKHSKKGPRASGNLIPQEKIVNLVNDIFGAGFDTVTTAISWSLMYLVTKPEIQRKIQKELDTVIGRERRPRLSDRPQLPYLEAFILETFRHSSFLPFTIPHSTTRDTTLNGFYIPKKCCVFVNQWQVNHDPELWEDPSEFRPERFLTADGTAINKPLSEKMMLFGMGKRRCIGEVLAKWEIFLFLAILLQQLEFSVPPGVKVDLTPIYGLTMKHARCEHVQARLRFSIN

[8] = Metabolic stability in rat liver microsomes assessed as parent compound remaining at 1 uM preincubated for 5 mins followed by addition of NADPH regenerating system and measured after 30 mins by LC-MS/MS method; assay type: ADME, microsome; conditions: read-out: Stability
Summary of the method: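 Liver microsomes (0.5 mg/mL) in 0.1 M phosphate buffer with test article at 1 μM. Preincubated 5 min at 37 °C, then NADPH regeneration system added and incubated 30 min at 37 °C. Quenched with acetonitrile containing chlorpropamide internal standard and centrifuged; supernatant analysed by LC-MS/MS for % parent remaining. Verapamil served as positive control.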

Row | remaining at 0.5 h, 1 µM [1] [%] | activity at 0.25 h, 10 µM (CYP2D6) [%] | remaining at 0.5 h, 1 µM [2] [%] | activity at 0.25 h, 10 µM (CYP2A6) [%] | activity at 0.25 h, 10 µM (CYP2E1) [%] | logP [3] | remaining at 0.5 h, 10 µM [4] [%] | Papp A→B at 1 h, 25 µM [5] [×10⁻⁶ cm/s] | efflux ratio at 25 µM [6] | remaining at 0.5 h, 1 µM [7] [%] | activity at 0.25 h, 10 µM (CYP3A4) [%] | activity at 0.25 h, 10 µM (CYP1A2) [%] | remaining at 0.5 h, 1 µM [8] [%] | Structure (SMILES)
1 | 6 | 90.3 | 5.5 | 87.2 | 59.8 | 3.69 | > 100 | 13.4 | 1.17 | 3.2 | 33.2 | 65.7 | 2.4 | CN(c1ncnc2[nH]ccc12)[C@H]1CN(S(=O)(=O)c2cccc(C#N)c2)CC12CC2
2 | 79.7 | > 100 | 56.1 | 96.7 | 63.9 | 2.07 | > 100 | 25.4 | 1.01 | 33.9 | 95.4 | 99.9 | 22.9 | CCS(=O)(=O)N1C[C@H](N(C)c2ncnc3[nH]ccc23)C2(CC2)C1
3 | 94.6 | 91.6 | 99.9 | 92 | 50.3 | 1.69 | 98.4 | 6.6 | 2.78 | 84.9 | 89.7 | 92.5 | 84.8 | CN(c1ncnc2[nH]ccc12)[C@H]1CN(C(=O)CC#N)CC12CC2

Reference: ChEMBL document CHEMBL4257478, “Design, synthesis and evaluation of (R)-3-(7-(methyl(7H-pyrrolo[2,3-d]pyrimidin-4-yl)amino)-5-azaspiro[2.4]heptan-5-yl)-3-oxopropanenitrile as a JAK1-selective inhibitor” (Medchemcomm, 2018)
